Measurements: ChEMBL document CHEMBL1165978, “Synthesis and evaluation of in vitro anticancer activity of some novel isopentenyladenosine derivatives” (Bioorg Med Chem, 2010)
Activity calls are given as the source filed them. No cut-off for these calls is given here.

Legend:
T-24 [1] = experiment: Antimetastatic activity in human T24 cells assessed as inhibition of EGF-stimulated cellular migration at 10 uM after 16 hrs by microscopic analysis; assay type: functional, cell-based
Summary of the method: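 Confluent T24 monolayers in 24-well plates were scratch-wounded, then given EGF (100 ng/mL) plus compound for 16 h, with DMSO (0.01% final) as control. Cells moving into the wound were photographed by microscope. Four fields per sample were counted and expressed as migration relative to control. Data are from at least 3 experiments in triplicate, mean ± SD, Student's t test.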

T-24 [2] = experiment: Antiproliferative activity against quiescent human T24 cells assessed as decrease in viable cell count at 10 uM after 72 hrs by trypan blue exclusion assay; assay type: functional, cell-based
Summary of the method: (§1)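 T24 cells were seeded at 2000/cm² in growth medium and allowed to attach for 16 h. They were then switched to complete medium (D-MEM, 10% FBS, 1 mM L-glutamine, penicillin/streptomycin) or to starvation medium (D-MEM, 0.1% FBS, 48 h, to induce quiescence). After 48 h, compound was added for 72 h, with 0.01% DMSO as control. Cells were trypsinized, stained with trypan blue and counted in a Burker chamber. Data are mean ± SD of at least 3 experiments in triplicate.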

T-24 [3] = experiment: Antiproliferative activity against proliferating human T24 cells at 10 uM after 72 hrs by MTT assay in presence of 10% fetal bovine serum
T-24 [4] = experiment: Antiproliferative activity against quiescent human T24 cells at 10 uM after 72 hrs by MTT assay; assay type: functional, cell-based
Summary of the method: (§2)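 T24 cells were seeded at 2000/cm², and 16 h later were exposed to starvation medium (D-MEM, 0.1% FBS) or fresh complete medium (10% FBS) and treated with compound, with 0.01% DMSO as control. For the final 1 h the medium held MTT at 0.5 mg/mL. Formazan was then dissolved in DMSO for read-out. Data are mean ± SD of at least 3 experiments in triplicate, Student's t test.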

T-24 [5] = experiment: Cytotoxicity against human T24 cells assessed as inhibition of cell colony formation at 10 uM after 24 hrs by crystal violet staining; assay type: functional, cell-based
T-24 [6] = experiment: Antiproliferative activity against proliferating human T24 cells at 10 uM after 72 hrs by MTT assay; assay type: functional, cell-based; summary of the method: as §2
T-24 [7] = experiment: Cytotoxicity against human T24 cells assessed as mild inhibition of cell colony formation at 10 uM after 24 hrs by crystal violet staining; assay type: functional, cell-based
T-24 [8] = experiment: Antiproliferative activity against proliferating human T24 cells assessed as mild decrease in viable cell count at 10 uM after 72 hrs by trypan blue exclusion assay; assay type: functional, cell-based; summary of the method: as §1

Structure (SMILES)	inhibition (T-24 [1])	inhibition (T-24 [2])	Activity (T-24 [3])	Activity (T-24 [4])	inhibition (T-24 [5])	Activity (T-24 [6])	inhibition (T-24 [7])	inhibition (T-24 [8])
CC(C)=CC[n+]1cnc2c(ncn2[C@@H]2O[C@H](CO)C[C@H]2O)c1N	inactive	Active	inactive					
CC(C)=CCNc1ncnc2c1ncn2[C@@H]1O[C@H](CO)[C@@H](O)[C@H]1O (stereo in doubt)	inactive			Active	Active			
CC(C)=CCNc1ncnc2c1ncn2[C@@H]1O[C@H](CO)[C@@H](O)[C@@H]1O				inactive	inactive	inactive		
CC(C)=CCNc1nc(N)nc2c1ncn2[C@@H]1O[C@H](CO)[C@@H](O)[C@H]1O	inactive	Active		Active			Active	Active
CC(C)=CCNc1ncnc2c1ncn2[C@@H]1O[C@H](CO)[C@@H](O)[C@H]1O (stereo in doubt; 1a)					inactive			
